Source: ChEMBL document CHEMBL1133997, “2,2-Dimethyl-4,5-diaryl-3(2H)furanone derivatives as selective cyclo-oxygenase-2 inhibitors” (Bioorg Med Chem Lett, 2001)

How the values were obtained:
[1] = target: T1, Prostaglandin G/H synthase 2 (Mus musculus, UniProt Q05769); experiment: Ability to inhibit Prostaglandin G/H synthase 2 by using freshly harvested mouse peritoneal macrophages
T1 sequence (Q05769 whole entry): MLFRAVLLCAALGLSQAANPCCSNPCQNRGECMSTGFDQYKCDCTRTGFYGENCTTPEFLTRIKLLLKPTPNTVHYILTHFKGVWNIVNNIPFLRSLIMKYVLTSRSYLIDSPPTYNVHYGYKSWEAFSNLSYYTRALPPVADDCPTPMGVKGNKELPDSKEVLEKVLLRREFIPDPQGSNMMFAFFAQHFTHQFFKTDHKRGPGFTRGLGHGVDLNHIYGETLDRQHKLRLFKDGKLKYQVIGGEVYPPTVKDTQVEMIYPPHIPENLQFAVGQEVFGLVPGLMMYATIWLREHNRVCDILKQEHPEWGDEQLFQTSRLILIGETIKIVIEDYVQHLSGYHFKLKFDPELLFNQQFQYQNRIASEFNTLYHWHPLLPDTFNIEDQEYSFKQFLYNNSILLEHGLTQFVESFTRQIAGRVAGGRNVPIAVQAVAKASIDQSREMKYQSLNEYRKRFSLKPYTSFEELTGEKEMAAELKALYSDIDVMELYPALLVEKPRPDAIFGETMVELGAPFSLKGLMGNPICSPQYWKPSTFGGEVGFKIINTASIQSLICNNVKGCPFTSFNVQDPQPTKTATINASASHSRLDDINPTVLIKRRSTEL

Rattus norvegicus [2] = organism: Rattus norvegicus; experiment: Effective dose required for the inhibition of adjuvant arthritis in Sprague-Darley rats; type: functional
Method in brief: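 Adjuvant-induced arthritis in Sprague–Darley rats, with compound dosed daily (mg/kg/day).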

[3] = target: T2, Prostaglandin G/H synthase 1 (Mus musculus, UniProt P22437); experiment: Ability to inhibit Prostaglandin G/H synthase 1 by using freshly harvested mouse peritoneal macrophages
T2 sequence (P22437 whole entry): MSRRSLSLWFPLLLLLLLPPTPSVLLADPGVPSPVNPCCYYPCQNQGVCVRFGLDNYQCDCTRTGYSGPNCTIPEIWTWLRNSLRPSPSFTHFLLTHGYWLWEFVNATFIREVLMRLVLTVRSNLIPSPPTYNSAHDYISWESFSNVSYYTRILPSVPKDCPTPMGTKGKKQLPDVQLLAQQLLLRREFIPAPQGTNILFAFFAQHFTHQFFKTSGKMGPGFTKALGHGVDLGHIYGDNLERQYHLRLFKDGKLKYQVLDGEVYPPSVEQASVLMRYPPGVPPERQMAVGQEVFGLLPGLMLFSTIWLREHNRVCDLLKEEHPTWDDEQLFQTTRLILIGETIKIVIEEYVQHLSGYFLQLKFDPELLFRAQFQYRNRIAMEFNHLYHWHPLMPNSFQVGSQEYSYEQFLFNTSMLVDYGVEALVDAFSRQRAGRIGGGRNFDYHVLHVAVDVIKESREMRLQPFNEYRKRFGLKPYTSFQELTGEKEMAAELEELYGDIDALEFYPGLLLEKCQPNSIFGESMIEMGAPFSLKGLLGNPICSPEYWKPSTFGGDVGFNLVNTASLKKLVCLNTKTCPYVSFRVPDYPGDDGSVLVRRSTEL

Rattus norvegicus [4] = experiment: In vivo inhibitory activity against carrageenan induced paw edema in Sprague-Darley rats after oral administration of the compound; type: functional
Method in brief: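 Sprague–Darley rats were given compound orally at 3 mg/kg body weight. Read-out was percent inhibition of paw edema, using five animals per group.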

IC50 [1] [µM] | IC50 [3] [µM] | SMILES | ED50 (Rattus norvegicus [2]) [mg/kg/day] | Inhibition (Rattus norvegicus [4]) [%]
0.191 | – | CS(=O)(=O)c1ccc(C2=C(c3ccccc3)C(=O)OC2)cc1 [ROFECOXIB] | – | –
0.842 | 56.1 | Cc1ccccc1C1=C(c2ccc(S(C)(=O)=O)cc2)OC(C)(C)C1=O | – | –
0.146 | 8.76 | CC1(C)OC(c2ccc(S(C)(=O)=O)cc2)=C(c2ccccc2)C1=O | – | –

Second part, the molecule before the results:

SMILES | IC50 [1] [µM] | IC50 [3] [µM] | ED50 (Rattus norvegicus [2]) [mg/kg/day] | Inhibition (Rattus norvegicus [4]) [%]
CC1(C)OC(c2ccc(S(C)(=O)=O)cc2)=C(c2cc(F)cc(F)c2)C1=O | 0.0793 | – | 0.03 | –
CC1(C)OC(c2ccc(S(C)(=O)=O)cc2)=C(c2cccc(F)c2)C1=O | – | – | 0.08 | –
CC1(C)OC(c2ccc(S(C)(=O)=O)cc2)=C(c2cccc(C(F)(F)F)c2)C1=O | 0.122 | 7.31 | 0.06 | –
CC1(C)OC(c2ccc(S(C)(=O)=O)cc2)=C(c2cccc(Cl)c2)C1=O | – | – | – | 32
Cc1ccc(-c2cc(C(F)(F)F)nn2-c2ccc(S(N)(=O)=O)cc2)cc1 [CELECOXIB] | – | – | 0.2 | 31
